Consider two molecules from ChEMBL document CHEMBL1212711, “Mechanistic and functional insights into fatty acid activation in Mycobacterium tuberculosis” (Nat Chem Biol, 2009).

Experiment [1] relates to Mycobacterium tuberculosis. Briefly: Antimicrobial activity against Mycobacterium tuberculosis H37Rv assessed decrease in SL-1 biosynthesis by [14C]propionate incorporation assay. It counts as functional, organism-based. The method, boiled down: (§1)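 Mid-log H37Rv cultures (10 ml) given 5 μCi ^14C-propionate (methylated lipids) or ^14C-acetate (fatty/mycolic acids) plus various LAMS concentrations. Incubated 16 h at 37°C. Mycolic acids and total extractable lipids then analysed.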

Experiment [2] relates to Mycobacterium tuberculosis. Briefly: Antimicrobial activity against Mycobacterium tuberculosis H37Rv assessed as reduction in appearance of dense granular cytoplasm by transmission electron microscopy. It is filed as functional, organism-based.
Experiment [3] relates to Mycobacterium tuberculosis H37Rv. As to the kind of experiment: Stabilization of Mycobacterium tuberculosis H37Rv FACL19 assessed as protection against proteolysis. In a few lines: (§2)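 Limited tryptic proteolysis of purified protein in the presence of increasing LAMS concentrations. Protection from fragmentation taken as a sign of binding-induced conformational change.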

Experiment [4] has the same test system. Briefly: (§3) Inhibition of Mycobacterium tuberculosis H37Rv FACL28. The conditions noted are these: TDE = time-dependent effect. In a few lines:
(§4)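 Purified enzyme pre-incubated with increasing LAMS concentrations, then activity measured by radio-TLC acyl-adenylation assay. Dose-response data fitted to the Morrison tight-binding equation using enzyme concentration to obtain apparent Ki.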

The subject of experiment [5] is Mycobacterium tuberculosis. Briefly: Antimicrobial activity against Mycobacterium tuberculosis H37Rv assessed decrease in fatty acid biosynthesis by [14C]-acetate incorporation assay. It counts as functional, organism-based. The method, boiled down:
as §1

For experiment [6], the system named is Mycobacterium tuberculosis. As to the kind of experiment: Antimicrobial activity against Mycobacterium tuberculosis H37Rv assessed as degeneration of peptidoglycan layer in cell wall by transmission electron microscopy. It counts as functional, organism-based.
For experiment [7], the system named is Mycobacterium tuberculosis. Briefly: Antimicrobial activity against Mycobacterium tuberculosis H37Rv assessed as degeneration of lipid layer in cell wall by transmission electron microscopy. It counts as functional, organism-based.
Experiment [8] relates to Mycobacterium tuberculosis H37Rv. Briefly: Binding affinity to Mycobacterium tuberculosis H37Rv FAAL19 assessed as noncovalent protein-ligand interaction by mass spectroscopy. The method, boiled down: (§5)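 Purified enzyme–inhibitor (EI*) complex extracted with ethyl acetate. Released acyl-AMS detected by mass spectrometry to test for non-covalent versus covalent binding.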

The test system of experiment [9] is Mycobacterium tuberculosis. As to the kind of experiment: Antimicrobial activity against Mycobacterium tuberculosis H37Rv assessed decrease in mycolic acid biosynthesis by [14C]-acetate incorporation assay. It counts as functional, organism-based. In a few lines: as §1
Experiment [10] concerns Mycobacterium tuberculosis. Briefly: Antimicrobial activity against Mycobacterium tuberculosis H37Rv assessed decrease in PDIM biosynthesis by [14C]propionate incorporation assay. It counts as functional, organism-based. The method, boiled down: as §1
Experiment [11] relates to Mycobacterium tuberculosis H37Rv. As to the kind of experiment: Stabilization of Mycobacterium tuberculosis H37Rv FAAL28 assessed as protection against proteolysis. The method, boiled down:
as §2

The subject of experiment [12] is Mycobacterium tuberculosis. Briefly: Antimicrobial activity against Mycobacterium tuberculosis MC2 assessed as concentration required for 100-fold reduction in bacterial CFU. It is filed as functional. In a few lines: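 Susceptibility followed by CFU counts on plates containing various inhibitor concentrations. MIC99 is taken as the concentration causing a 10^2 reduction in colony forming units.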

Experiment [13] concerns Mycobacterium tuberculosis H37Rv. Briefly: (§6) Inhibition of Mycobacterium tuberculosis H37Rv FAAL19. The conditions noted are these: TDE = time-dependent effect. The method, boiled down:
as §4

In experiment [14] the test system is Mycobacterium tuberculosis. As to the kind of experiment: Antimicrobial activity against Mycobacterium tuberculosis H37Rv assessed as concentration required for 100-fold reduction in bacterial CFU. It counts as functional. The method, boiled down: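 H37Rv culture serially diluted and plated on Middlebrook 7H10 agar with OADC containing various concentrations of the acyl-AMS analogue. Colonies counted after two weeks at 37°C. MIC is the concentration giving a 10^2-fold CFU reduction.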

The test system of experiment [15] is Mycobacterium tuberculosis H37Rv. As to the kind of experiment: Binding affinity to Mycobacterium tuberculosis H37Rv FACL28 assessed as noncovalent protein-ligand interaction by mass spectroscopy. The method, boiled down: as §5
The subject of experiment [16] is Mycobacterium tuberculosis. Briefly: Antimicrobial activity against Mycobacterium tuberculosis H37Rv assessed as occurrence of irregular cell shape by transmission electron microscopy. It is filed as functional, organism-based.
The subject of another experiment is Rhodococcus sp. As to the kind of experiment: Activity at Rhodococcus sp. FAAL expressed in Escherichia coli assessed as palmitoyl-CoA formation at 1 mM by TLC method. In a few lines: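 Recombinant Rhodococcus ro_4064 protein expressed in E. coli, assayed cell-free with palmitic acid as substrate, with or without 1 mM CoASH. Products separated by TLC and detected by autoradiography.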

A short description of experiment [17]: as §3. The method, boiled down: as §4
The subject of experiment [18] is Mycobacterium tuberculosis H37Rv. As to the kind of experiment: Activity at Mycobacterium tuberculosis H37Rv FAAL28 assessed as conversion of lauroyl-AMP to lauryl-CoA by radio-TLC assay.
Experiment [19] in a line: as §6. The method, boiled down: as §4
The test system of experiment [20] is Mycobacterium tuberculosis H37Rv. Briefly: Activity at Mycobacterium tuberculosis H37Rv FACL19 assessed as acy-CoA formation by radio-TLC assay.

Values after ≈ are worked out from the molar mass of the structure shown. Active and inactive are the calls of the source. The calls are words filed in the database; no cut-off is given here.

For `CCCCCCCCCCCC(=O)NS(=O)(=O)OC[C@H]1O[C@@H](n2cnc3c(N)ncnc32)[C@H](O)[C@@H]1O`, the result in [1], in [2], in experiment [6], in experiment [7], in experiment [8] and in experiment [10] was Active. The result in [16] was Active. In addition, the Activity entry in experiment [3], in [9] and in [11] was “Dose-dependent effect” in each case. For the same molecule, the inhibition entry in [4] and in [13] was “tde” throughout. Also, the result in experiment [5] was inactive. For the same molecule, the MIC99 worked out at 215 µM (≈ 114 µg/mL) in [12] and 100 µM (≈ 52.9 µg/mL) in experiment [14]. Further, the Km in experiment [15] came out at 24 µM.
`CC(C)(COP(=O)(O)OP(=O)(O)OC[C@H]1O[C@@H](n2cnc3c(N)ncnc32)[C@H](O)[C@@H]1OP(=O)(O)O)[C@@H](O)C(=O)NCCC(=O)NCCS` [COENZYME_A]: the outcome (in the experiment with Rhodococcus sp.; in [18]) was inactive. The half-maximal inhibitory concentration (IC50) turned out to be 1200 nM in experiment [17] and 1250 nM in experiment [19]. Besides, the Ki in [19] (read-out: Ki(app)) turned out to be 4900 nM. Further, in experiment [20], the result was Active.

As usually defined, the MIC99 is an inhibitory concentration at the 99% level, which refers to growth in some studies and to a panel of isolates in others. Usually Km stands for the concentration of substrate that gives half-maximal velocity. What is called IC50 is the concentration at which inhibition is half-maximal. Lower therefore signals greater potency.
